Experimental data from ChEMBL document CHEMBL4304816, “A Novel Biphenyl-based Chemotype of Retinoid X Receptor Ligands Enables Subtype and Heterodimer Preferences” (ACS Med Chem Lett, 2019).
pEC50: −log10 of the molar value. Calls of active or inactive are those of the source. The rule behind the calls is not given here.

Tests used:
Format in all cases: cell-based
[1] = biological target: T1, Retinoic acid receptor RXR-beta (Homo sapiens, UniProt P28702); assay: Agonist activity at Gal4-LBD fused RXRbeta (unknown origin) expressed in HEK293T cells after 14 to 16 hrs by dual-Glo luciferase assay
T1 sequence (P28702 whole entry): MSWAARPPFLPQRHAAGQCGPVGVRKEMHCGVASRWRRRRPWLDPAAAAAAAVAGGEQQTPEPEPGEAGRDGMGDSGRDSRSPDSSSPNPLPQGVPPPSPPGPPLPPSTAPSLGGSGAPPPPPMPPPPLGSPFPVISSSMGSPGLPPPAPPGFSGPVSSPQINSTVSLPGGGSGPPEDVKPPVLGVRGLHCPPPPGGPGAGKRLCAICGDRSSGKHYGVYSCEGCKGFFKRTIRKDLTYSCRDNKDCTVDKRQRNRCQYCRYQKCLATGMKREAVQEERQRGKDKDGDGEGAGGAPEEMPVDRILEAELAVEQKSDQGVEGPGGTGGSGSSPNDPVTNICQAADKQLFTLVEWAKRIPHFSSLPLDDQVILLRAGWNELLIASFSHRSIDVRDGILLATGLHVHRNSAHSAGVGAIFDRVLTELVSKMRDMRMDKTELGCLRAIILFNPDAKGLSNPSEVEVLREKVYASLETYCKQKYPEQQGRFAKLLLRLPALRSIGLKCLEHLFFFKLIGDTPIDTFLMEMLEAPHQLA
Procedure, shortened: (§1)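 Gal4-hybrid RXRα/β/γ reporter gene assays in HEK293T cells. Fold activation is the maximal fold activation versus 0.1% DMSO.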

[2] = biological target: T2, Retinoic acid receptor RXR-alpha (Homo sapiens, UniProt P19793); assay: Agonist activity at Gal4-LBD fused RXRalpha (unknown origin) expressed in HEK293T cells after 14 to 16 hrs by dual-Glo luciferase assay; procedure, shortened: as §1
T2 sequence (P19793 whole entry): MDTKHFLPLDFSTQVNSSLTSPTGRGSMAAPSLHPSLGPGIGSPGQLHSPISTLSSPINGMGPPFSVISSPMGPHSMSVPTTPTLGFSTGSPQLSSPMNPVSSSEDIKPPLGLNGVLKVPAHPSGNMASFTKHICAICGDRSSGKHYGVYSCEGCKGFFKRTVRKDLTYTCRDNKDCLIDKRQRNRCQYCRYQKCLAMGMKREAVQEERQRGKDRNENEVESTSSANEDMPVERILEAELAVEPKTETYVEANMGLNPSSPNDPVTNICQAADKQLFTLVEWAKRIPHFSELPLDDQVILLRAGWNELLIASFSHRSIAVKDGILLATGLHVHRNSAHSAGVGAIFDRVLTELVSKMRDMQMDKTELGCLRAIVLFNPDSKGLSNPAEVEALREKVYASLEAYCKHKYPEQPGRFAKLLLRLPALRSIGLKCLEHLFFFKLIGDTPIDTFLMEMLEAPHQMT

[3] = biological target: T3, Retinoic acid receptor beta (Homo sapiens) (UniProt P10826); assay: Agonist activity at Gal4-LBD fused RARbeta (unknown origin) expressed in HEK293T cells at 10 uM after 14 to 16 hrs by dual-Glo luciferase assay
T3 sequence (whole entry): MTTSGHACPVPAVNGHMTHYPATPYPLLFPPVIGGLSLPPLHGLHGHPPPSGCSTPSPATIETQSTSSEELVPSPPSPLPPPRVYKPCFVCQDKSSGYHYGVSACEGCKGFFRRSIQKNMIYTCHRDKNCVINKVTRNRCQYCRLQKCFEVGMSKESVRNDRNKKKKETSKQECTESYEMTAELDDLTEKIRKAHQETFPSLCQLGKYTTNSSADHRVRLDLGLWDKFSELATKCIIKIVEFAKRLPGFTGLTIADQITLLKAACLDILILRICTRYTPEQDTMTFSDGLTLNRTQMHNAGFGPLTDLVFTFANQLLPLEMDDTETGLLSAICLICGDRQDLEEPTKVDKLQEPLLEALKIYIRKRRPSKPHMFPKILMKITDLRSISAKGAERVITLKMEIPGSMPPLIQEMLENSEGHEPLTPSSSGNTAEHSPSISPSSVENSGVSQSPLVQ
Procedure, shortened: (§2)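 Gal4-hybrid reporter gene selectivity panel of related nuclear receptors (PPARα/β/γ, RARα/β/γ) in HEK293T cells. Activity is read as mean fold activation versus 0.1% DMSO vehicle, n ≥ 2.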

[4] = biological target: T4, Peroxisome proliferator-activated receptor delta (Homo sapiens) (UniProt Q03181); assay: Agonist activity at Gal4-LBD fused PPARbeta (unknown origin) expressed in HEK293T cells at 10 uM after 14 to 16 hrs by dual-Glo luciferase assay; procedure, shortened: as §2
T4 sequence (whole entry): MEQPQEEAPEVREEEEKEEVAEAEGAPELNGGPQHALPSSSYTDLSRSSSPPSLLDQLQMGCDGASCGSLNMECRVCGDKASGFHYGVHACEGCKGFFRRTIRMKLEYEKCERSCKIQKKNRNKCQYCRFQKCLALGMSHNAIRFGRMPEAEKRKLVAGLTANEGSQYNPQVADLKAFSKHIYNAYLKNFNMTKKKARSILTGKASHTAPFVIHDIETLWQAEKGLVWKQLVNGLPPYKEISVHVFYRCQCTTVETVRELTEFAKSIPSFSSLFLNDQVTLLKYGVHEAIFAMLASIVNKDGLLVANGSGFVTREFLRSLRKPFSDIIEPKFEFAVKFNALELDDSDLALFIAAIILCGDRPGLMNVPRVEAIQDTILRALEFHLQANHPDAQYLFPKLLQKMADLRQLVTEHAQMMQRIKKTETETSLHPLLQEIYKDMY

[5] = biological target: T5, Peroxisome proliferator-activated receptor alpha (Homo sapiens) (UniProt Q07869); assay: Agonist activity at Gal4-LBD fused PPARalpha (unknown origin) expressed in HEK293T cells at 10 uM after 14 to 16 hrs by dual-Glo luciferase assay; procedure, shortened: as §2
T5 sequence (whole entry): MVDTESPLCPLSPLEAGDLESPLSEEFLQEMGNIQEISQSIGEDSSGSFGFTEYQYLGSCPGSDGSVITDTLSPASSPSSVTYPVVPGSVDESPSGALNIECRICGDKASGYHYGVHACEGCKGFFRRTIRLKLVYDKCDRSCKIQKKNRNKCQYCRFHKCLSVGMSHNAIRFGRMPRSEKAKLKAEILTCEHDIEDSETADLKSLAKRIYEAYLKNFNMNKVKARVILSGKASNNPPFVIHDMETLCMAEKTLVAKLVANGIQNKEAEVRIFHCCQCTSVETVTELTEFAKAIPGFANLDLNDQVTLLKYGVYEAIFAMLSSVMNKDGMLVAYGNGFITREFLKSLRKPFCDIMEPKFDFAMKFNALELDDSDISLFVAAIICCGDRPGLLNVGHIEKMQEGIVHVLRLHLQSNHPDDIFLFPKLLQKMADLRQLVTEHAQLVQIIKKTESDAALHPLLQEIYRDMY

pEC50 [1] | pEC50 [2] | Activity [3] | Activity [4] | Activity [5] | SMILES
4.92 | 5.10 | – | – | – | Cc1cc(-c2ccc(C(=O)O)cc2)cc(C(C)(C)C)c1
5.18 | – | Active | Active | Active | Cc1cc(-c2cc(C(C)(C)C)cc(C(C)(C)C)c2)ccc1C(=O)O
6.54 | 6.68 | Active | Active | Active | Cc1cc(-c2cc(C(F)(F)F)cc(C(F)(F)F)c2)ccc1CC(=O)O
